# In ChEMBL document CHEMBL5032510, “Identification of Novel Fused Heteroaromatics-Based MALT1 Inhibitors by High-Throughput Screening to Treat B Cell Lymphoma” (J Med Chem, 2021):
# Calls of active or inactive are those of the source. The rule behind the calls is not given here.
# Key:
# [1] = target: T1, Mucosa-associated lymphoid tissue lymphoma translocation protein 1 (Homo sapiens, UniProt Q9UDY8); assay: Inhibition of N-terminal his-tagged GCN4 leucine zipper fused human MALT1 […] expressed in Escherichia coli using Ac-LVSR-AMC as substrate by HTS assay
# T1 sequence (Q9UDY8 whole entry): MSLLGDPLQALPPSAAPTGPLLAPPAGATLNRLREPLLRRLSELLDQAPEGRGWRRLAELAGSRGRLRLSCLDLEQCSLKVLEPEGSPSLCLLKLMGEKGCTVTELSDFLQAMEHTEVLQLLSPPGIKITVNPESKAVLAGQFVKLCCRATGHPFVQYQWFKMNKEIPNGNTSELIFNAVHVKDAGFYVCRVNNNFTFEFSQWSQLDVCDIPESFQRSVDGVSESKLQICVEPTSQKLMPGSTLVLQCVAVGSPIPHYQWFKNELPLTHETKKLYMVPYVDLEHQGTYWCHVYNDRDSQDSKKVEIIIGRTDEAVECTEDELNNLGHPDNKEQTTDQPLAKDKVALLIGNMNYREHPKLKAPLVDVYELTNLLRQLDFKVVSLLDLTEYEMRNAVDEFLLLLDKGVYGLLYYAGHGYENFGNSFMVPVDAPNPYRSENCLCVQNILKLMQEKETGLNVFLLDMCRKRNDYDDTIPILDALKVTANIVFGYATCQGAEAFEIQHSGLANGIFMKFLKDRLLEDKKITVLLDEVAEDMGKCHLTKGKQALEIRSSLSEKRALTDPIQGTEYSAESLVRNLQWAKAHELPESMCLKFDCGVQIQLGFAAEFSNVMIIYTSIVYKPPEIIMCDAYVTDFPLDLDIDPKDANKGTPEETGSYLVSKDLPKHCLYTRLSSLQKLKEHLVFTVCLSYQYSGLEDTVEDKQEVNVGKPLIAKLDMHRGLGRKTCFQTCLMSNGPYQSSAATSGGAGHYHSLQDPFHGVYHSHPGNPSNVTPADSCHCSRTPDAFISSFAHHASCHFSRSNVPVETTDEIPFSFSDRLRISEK
# [2] = tested on: OCI-Ly1; assay: Antiproliferative activity against human OCI-Ly1 cells assessed as inhibition of cell growth incubated for 72 hrs by Celltiter-Glo luminescent assay; type: functional
# Outline: (§1)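 Exponentially growing cells were seeded at 1 × 10⁴ per 100 μL. HBL-1 and TMD8 were kept in RPMI with 10% FBS, 2 mM glutamine and 10 mM HEPES; OCI-LY1 in Iscove's medium with 20% FBS; all at 37 °C and 5% CO2. Cells were exposed to DMSO or 2-fold serial dilutions from 100 μM for 72 h, in triplicate on one plate. CellTiter-Glo luminescence was read after 1 h. Growth inhibition was calculated against control, accounting for initial cell number, and GI50 was fitted.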
# [3] = Antiproliferative activity against human HBL1 cells assessed as inhibition of cell growth incubated for 72 hrs by Celltiter-Glo luminescent assay; type: functional; outline: as §1
# [4] = tested on: TMD8; assay: Antiproliferative activity against human TMD8 cells assessed as inhibition of cell growth incubated for 72 hrs by Celltiter-Glo luminescent assay; type: functional; outline: as §1
Compound,IC50 [1],GI50 [2],GI50 [3],GI50 [4],Activity [2]
O=C(Nc1ccccc1)c1sc(=S)n2c1[nH]c(=O)c1ccccc12,> 25 µM,,,,
O=C(O)c1cccc(NC(=O)c2sc(=S)n3c2[nH]c(=O)c2ccc(Cl)cc23)c1,8.36 µM,22.8 µM,22.8 µM,22.8 µM,
Cc1ccccc1NC(=O)c1sc(=S)n2c1[nH]c(=O)c1ccc(Cl)cc12,11 µM,,,,
Cc1ccc(Cl)cc1NC(=O)c1sc(=S)n2c1[nH]c(=O)c1cc3c(cc12)OCO3,3.6 µM,48 µM,32 µM,12 µM,
O=C(Nc1cccc(F)c1)c1sc(=S)n2c1[nH]c(=O)c1cc(Br)ccc12,16.1 µM,17.1 µM,17.1 µM,17.1 µM,
O=C(Nc1cccc(Cl)c1[N+](=O)[O-])c1sc(=S)n2c1[nH]c(=O)c1ccc(Cl)cc12,4.4 µM,,,,
O=C(Nc1ccc([N+](=O)[O-])cc1)c1sc(=S)n2c1[nH]c(=O)c1ccccc12,6.7 µM,21 µM,14.3 µM,4 µM,
O=C(NCc1cccs1)c1sc(=S)n2c1[nH]c(=O)c1cc(Br)ccc12,4.1 µM,,13 µM,22 µM,inactive
Cc1ccc(NC(=O)Nc2ccc3nc(N4CCN(C)CC4)cc(C)c3c2)cc1Cl,16.6 µM,11.2 µM,5.56 µM,5.56 µM,
Cc1ccc2c(c1)c(=O)[nH]c1c(C(=O)Nc3ccccc3C)sc(=S)n12,21.1 µM,,24.7 µM,24.7 µM,
O=C(Nc1ccc(Cl)cc1)c1sc(=S)n2c1[nH]c(=O)c1ccccc12,> 25 µM,,,,
CCc1ccccc1NC(=O)c1sc(=S)n2c1[nH]c(=O)c1cc(C)ccc12,18.5 µM,31.3 µM,31.3 µM,31.3 µM,
COC(=O)c1ccc2c(=O)[nH]c3c(C(=O)Nc4ccc([N+](=O)[O-])cc4)sc(=S)n3c2c1,4.3 µM,,,,
O=C(Nc1cc(Cl)cc(Cl)c1)c1sc(=S)n2c1[nH]c(=O)c1ccc(Cl)cc12,7.4 µM,,,,
O=C(Nc1cc(Cl)cc(Cl)c1)c1sc(=S)n2c1[nH]c(=O)c1cc(Br)ccc12,3.3 µM,20.2 µM,18.4 µM,3.9 µM,
Cc1ccc(NC(=O)c2sc(=S)n3c2[nH]c(=O)c2cc(Br)ccc23)c(C)c1,6.4 µM,26 µM,17 µM,10 µM,
CCc1ccccc1NC(=O)c1sc(=S)n2c1[nH]c(=O)c1cc(Br)ccc12,4.4 µM,,,,
COc1ccc(OC)c(NC(=O)c2sc(=S)n(-c3cccc(F)c3)c2NC(=O)CCl)c1,3.8 µM,12.1 µM,1.6 µM,1.5 µM,
O=C(NCc1ccccc1Cl)c1sc(=S)n2c1[nH]c(=O)c1cc(Cl)ccc12,5.3 µM,,25 µM,33 µM,inactive
CCc1ccccc1NC(=O)c1sc(=S)n2c1[nH]c(=O)c1cc(F)c(F)cc12,5.2 µM,,,,

Compound,IC50 [1],GI50 [2],GI50 [3],GI50 [4],Activity [2]
COc1ccc(OC)c(NC(=O)c2sc(=S)n3c2[nH]c(=O)c2ccccc23)c1,> 25 µM,,,,
COC(=O)c1ccc2c(=O)[nH]c3c(C(=O)Nc4cccc(Cl)c4[N+](=O)[O-])sc(=S)n3c2c1,3 µM,,,,
CCc1ccccc1NC(=O)c1sc(=S)n2c1[nH]c(=O)c1ccc(Cl)cc12,5.1 µM,,,,
COc1cc2c(=O)[nH]c3c(C(=O)Nc4cc(Cl)cc(Cl)c4)sc(=S)n3c2cc1OC,14 µM,14.2 µM,2.2 µM,6.3 µM,
COc1ccccc1CNC(=O)c1sc(=S)n2c1[nH]c(=O)c1cc(Cl)ccc12,6 µM,,40 µM,40 µM,inactive
COc1cccc(CNC(=O)c2sc(=S)n3c2[nH]c(=O)c2cc(Cl)ccc23)c1,12.8 µM,,28.2 µM,21.6 µM,
COc1ccc(NC(=O)c2sc(=S)n3c2[nH]c(=O)c2ccccc23)cc1,> 25 µM,,,,
CSc1ccc2c(c1)N(CCC1CCCCN1C)c1ccccc1S2 (stereo not drawn) [THIORIDAZINE],4.1 µM,13.4 µM,6.6 µM,5.9 µM,
COc1ccccc1NC(=O)c1sc(=S)n2c1[nH]c(=O)c1ccccc12,> 25 µM,,,,
COc1ccc(OC)c(NC(=O)c2sc(=S)n(-c3ccc(Cl)cc3)c2NC(=O)CCl)c1,7 µM,13 µM,1.5 µM,1 µM,
COC(=O)c1ccc2c(=O)[nH]c3c(C(=O)Nc4ccccc4C)sc(=S)n3c2c1,14.5 µM,15 µM,13.1 µM,15 µM,
CCc1ccccc1NC(=O)c1sc(=S)n2c1[nH]c(=O)c1ccc(C(=O)OC)cc12,3.2 µM,,,,
CCc1ccc(NC(=O)c2sc(=S)n3c2[nH]c(=O)c2ccccc23)cc1,> 25 µM,,,,
Cc1ccccc1C1CCN(c2ccc(NC(=O)c3ccc(Cl)cc3)c(C(=O)O)c2)C1 (stereo not drawn),12 µM,,,,
O=C(NCc1ccccc1Cl)c1sc(=S)n2c1[nH]c(=O)c1cc(Br)ccc12,2.3 µM,30 µM,19 µM,15 µM,
O=C(Nc1ccc([N+](=O)[O-])cc1)c1sc(=S)n2c1[nH]c(=O)c1ccc(Cl)cc12,2.6 µM,,,,
COc1ccc(OC)c(NC(=O)c2sc(=S)n3c2[nH]c(=O)c2cc(F)c(F)cc23)c1,11.6 µM,,,,
O=C(Nc1cccc(F)c1)c1sc(=S)n2c1[nH]c(=O)c1ccc(Cl)cc12,5.53 µM,12.4 µM,16.8 µM,16.8 µM,
COc1ccc(OC)c(NC(=O)c2sc(=S)n3c2[nH]c(=O)c2cc(OC)c(OC)cc23)c1,> 25 µM,,,,
COc1ccc(OC)c(NC(=O)c2sc(=S)n3c2[nH]c(=O)c2ccc(Br)cc23)c1,18.8 µM,,,,

Compound,IC50 [1],GI50 [2],GI50 [3],GI50 [4],Activity [2]
COc1ccc(OC)c(NC(=O)c2sc(=S)n3c2[nH]c(=O)c2cc(Br)ccc23)c1,6.9 µM,12.9 µM,11.7 µM,11 µM,
CCOc1ccc(OCC)c(NC(=O)c2sc(=S)n3c2[nH]c(=O)c2ccc(Cl)cc23)c1,4.7 µM,25.6 µM,12.1 µM,12.1 µM,
Cc1ccc2c(c1)c(=O)[nH]c1c(C(=O)Nc3cc(Cl)ccc3C)sc(=S)n12,3.4 µM,23 µM,14 µM,8 µM,
COc1ccccc1NC(=O)c1sc(=S)n2c1[nH]c(=O)c1cc(Cl)ccc12,6.1 µM,23 µM,17 µM,17 µM,
COc1ccc(OC)c(NC(=O)c2sc(=S)n(-c3cccc(C#N)c3)c2NC(=O)CCl)c1,5.5 µM,11.8 µM,1.7 µM,1.6 µM,
O=C(Nc1ccc(Cl)c(Cl)c1)c1sc(=S)n2c1[nH]c(=O)c1ccccc12,> 25 µM,,,,
COc1ccc(OC)c(NC(=O)c2sc(=S)n3c2[nH]c(=O)c2cc(Cl)ccc23)c1,3.2 µM,28.1 µM,14 µM,12.4 µM,
COC(=O)c1ccc2c(=O)[nH]c3c(C(=O)Nc4ccc(Cl)cc4)sc(=S)n3c2c1,5.1 µM,18.6 µM,14.8 µM,4.4 µM,
Cc1ccc(S(=O)(=O)C2=C(O)C(=O)N(Cc3ccc(F)cc3)C2c2ccc(C(C)C)cc2)cc1 (stereo not drawn),13 µM,,,,
COC(=O)c1ccc2c(=O)[nH]c3c(C(=O)Nc4cc(Cl)cc(Cl)c4)sc(=S)n3c2c1,2.5 µM,,,,
COC(=O)c1ccc2c(=O)[nH]c3c(C(=O)Nc4ccc(Cl)c(Cl)c4)sc(=S)n3c2c1,6.9 µM,,,,
COc1ccc(OC)c(NC(=O)c2sc(=S)n3c2[nH]c(=O)c2ccc(F)cc23)c1,17 µM,,,,
O=C(Nc1ccccc1Cl)c1sc(=S)n2c1[nH]c(=O)c1ccccc12,20.4 µM,,,,
COc1ccc(OC)c(NC(=O)c2sc(=S)n3c2[nH]c(=O)c2ccc(OC)cc23)c1,> 25 µM,,,,
COc1ccccc1NC(=O)c1sc(=S)n2c1[nH]c(=O)c1ccc(Br)cc12,7.7 µM,,,,
COc1cccc(NC(=O)c2sc(=S)n3c2[nH]c(=O)c2ccccc23)c1,> 25 µM,,,,
CC(C)c1ccc(S(=O)(=O)Nc2ccc(N3CCC(Cc4ccccc4)CC3)cc2C(=O)O)cc1,12.3 µM,,,,
COc1ccc(OC)c(NC(=O)c2sc(=S)n3c2[nH]c(=O)c2cc(OC)ccc23)c1,> 25 µM,,,,
CCc1ccccc1NC(=O)c1sc(=S)n2c1[nH]c(=O)c1ccccc12,14.7 µM,,,,
